Assay results published in ChEMBL document CHEMBL3244377, “Synthesis and biochemical evaluation of nucleosides of naphthoquinone heterocycles” (J Med Chem, 1977).
Active and inactive are the calls of the source. No cut-off for these calls is given here.

Columns and labels:
Human respirovirus 3 = test: Antiviral activity against Parainfluenza virus 3 by tissue culture assay; format: functional, organism-based
Human rhinovirus A13 = test: Antiviral activity against Rhinovirus 13 by tissue culture assay; format: functional
Human alphaherpesvirus 1 = test: Antiviral activity against Herpes simplex virus 1 by tissue culture assay; format: functional, organism-based
[1] = target: T1, Hypoxanthine-guanine phosphoribosyltransferase (Mus musculus) (UniProt P00493); test: Inhibition of hypoxanthine phosphoribosyltransferase in mouse Ehrlich ascites tumor cells assessed as decrease in purine nucleotide biosynthesis using [14C]hypoxanthine as substrate at 100 uM incubated for 20 mins followed by substrate addition for 60 mins by thin layer chromatography
T1 sequence (whole entry): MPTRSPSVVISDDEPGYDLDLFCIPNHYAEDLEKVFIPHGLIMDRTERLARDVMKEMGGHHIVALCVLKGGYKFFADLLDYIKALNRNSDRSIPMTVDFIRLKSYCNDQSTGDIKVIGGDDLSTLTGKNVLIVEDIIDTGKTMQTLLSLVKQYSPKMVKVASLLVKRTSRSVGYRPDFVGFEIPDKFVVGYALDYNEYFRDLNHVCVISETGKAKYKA
Summary of the method: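 Ehrlich ascites tumor cell suspensions were preincubated 20 min with compound at 100 μM. [14C]Hypoxanthine was then added at 100 μM for a further 60 min. Cells were disrupted, and adenine and guanine nucleotides were resolved by TLC. Radioactivity in individual nucleotides of treated cells was compared with untreated cells to derive apparent purine-metabolism enzyme rates and their inhibition.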

| Structure (SMILES) | inhibition [1] [%] | Activity (Human respirovirus 3) | Activity (Human rhinovirus A13) | Activity (Human alphaherpesvirus 1) |
| --- | --- | --- | --- | --- |
| O=C1c2ccccc2C(=O)c2c1ncn2[C@@H]1O[C@H](CO)[C@@H](O)[C@H]1O | 68 | inactive | inactive | inactive |
| O=C1c2ccccc2C(=O)c2nn([C@@H]3O[C@H](CO)[C@@H](O)[C@H]3O)nc21 | 72 | inactive | inactive | inactive |
| O=C1c2ccccc2C(=O)c2nn([C@@H]3O[C@H](CO)[C@@H](O)[C@H]3O)cc21 | 0 | inactive | inactive | inactive |

The next lines start with results.

| inhibition [1] [%] | Structure (SMILES) | Activity (Human respirovirus 3) | Activity (Human rhinovirus A13) | Activity (Human alphaherpesvirus 1) |
| --- | --- | --- | --- | --- |
| 5 | O=C1c2ccccc2C(=O)c2[nH]ncc21 | inactive | inactive | inactive |
| 1 | O=C1c2ccccc2C(=O)c2[nH]nnc21 | inactive | inactive | inactive |
| 82 | O=C1c2ccccc2C(=O)c2[nH]cnc21 | inactive | inactive | inactive |
